Tests used:
Cynomolgus monkey [1] = assay: Antiandrogenic activity in cynomolgus monkey assessed as serum testosterone level at 3 mg/kg, po after 5 hrs (reference value: 98 +/- 33%); assay type: functional, Macaca fascicularis
Cynomolgus monkey [2] = assay: Antiandrogenic activity in cynomolgus monkey assessed as serum testosterone level at 3 mg/kg, po after 2 hrs (reference value: 110 +/- 29%); assay type: functional, Macaca fascicularis
[3] = target: T1, Steroid 17-alpha-hydroxylase/17,20 lyase (Rattus norvegicus, UniProt P11715); assay: Inhibition of 17,20 lyase activity in Sprague-Dawley rat testicular microsomes; design: species or system Testis
T1 sequence (P11715 whole entry): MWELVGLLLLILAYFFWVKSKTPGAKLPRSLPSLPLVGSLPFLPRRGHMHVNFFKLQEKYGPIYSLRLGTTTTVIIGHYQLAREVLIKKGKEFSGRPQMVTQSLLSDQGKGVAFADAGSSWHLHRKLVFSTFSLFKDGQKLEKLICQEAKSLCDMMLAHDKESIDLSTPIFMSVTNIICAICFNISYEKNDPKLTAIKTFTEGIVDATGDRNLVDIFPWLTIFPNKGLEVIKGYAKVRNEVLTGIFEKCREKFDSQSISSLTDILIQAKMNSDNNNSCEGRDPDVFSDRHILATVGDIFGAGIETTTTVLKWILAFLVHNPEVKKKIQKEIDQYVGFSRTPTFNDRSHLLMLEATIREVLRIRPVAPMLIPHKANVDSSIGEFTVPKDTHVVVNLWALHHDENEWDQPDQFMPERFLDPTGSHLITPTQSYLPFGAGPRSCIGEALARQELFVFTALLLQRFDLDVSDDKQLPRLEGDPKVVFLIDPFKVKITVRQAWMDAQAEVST
How it was run: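 Testicular microsomes came from 13-week-old male SD rats, prepared by homogenisation and centrifugation. Reactions contained 75 mM phosphate (pH 7.4), 7 µg microsomal protein, 10 nM [1,2-3H]-17α-hydroxyprogesterone, 5 mM NADPH and 1–1000 nM compound (final concentrations; DMF stocks diluted in water). Incubation was 15 min at 37 °C, stopped with ethyl acetate. IC50 is the concentration halving product formation.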

[4] = target: T2, Steroid 17-alpha-hydroxylase/17,20 lyase (Homo sapiens, UniProt P05093); assay: Inhibition of human 17,20 lyase activity
T2 sequence (P05093 whole entry): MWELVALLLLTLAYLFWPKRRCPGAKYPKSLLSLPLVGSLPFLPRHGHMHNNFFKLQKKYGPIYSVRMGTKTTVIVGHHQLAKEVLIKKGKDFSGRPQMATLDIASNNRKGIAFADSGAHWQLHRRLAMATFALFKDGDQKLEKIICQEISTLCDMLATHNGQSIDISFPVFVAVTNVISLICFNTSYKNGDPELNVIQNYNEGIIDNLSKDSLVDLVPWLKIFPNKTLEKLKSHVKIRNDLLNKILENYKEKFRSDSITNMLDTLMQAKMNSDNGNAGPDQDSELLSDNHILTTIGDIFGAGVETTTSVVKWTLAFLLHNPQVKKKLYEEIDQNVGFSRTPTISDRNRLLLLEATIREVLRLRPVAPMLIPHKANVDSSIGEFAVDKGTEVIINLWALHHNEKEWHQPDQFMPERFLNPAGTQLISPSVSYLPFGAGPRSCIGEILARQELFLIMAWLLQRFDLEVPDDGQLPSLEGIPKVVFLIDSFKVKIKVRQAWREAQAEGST

Cynomolgus monkey [5] = assay: Antiandrogenic activity in cynomolgus monkey assessed as serum DHEA level at 3 mg/kg, po after 2 hrs (reference value: 116 +/- 95%); assay type: functional, Macaca fascicularis
Cynomolgus monkey [6] = assay: Antiandrogenic activity in cynomolgus monkey assessed as serum DHEA level at 3 mg/kg, po after 5 hrs (reference value: 148 +/- 53%); assay type: functional, Macaca fascicularis
Cytochrome P450 3A4 = Cytochrome P450 3A4 (Homo sapiens, UniProt P08684); assay: Inhibition of human CYP3A4 after 30 mins; assay type: ADME
Chain of Cytochrome P450 3A4 (P08684 whole entry): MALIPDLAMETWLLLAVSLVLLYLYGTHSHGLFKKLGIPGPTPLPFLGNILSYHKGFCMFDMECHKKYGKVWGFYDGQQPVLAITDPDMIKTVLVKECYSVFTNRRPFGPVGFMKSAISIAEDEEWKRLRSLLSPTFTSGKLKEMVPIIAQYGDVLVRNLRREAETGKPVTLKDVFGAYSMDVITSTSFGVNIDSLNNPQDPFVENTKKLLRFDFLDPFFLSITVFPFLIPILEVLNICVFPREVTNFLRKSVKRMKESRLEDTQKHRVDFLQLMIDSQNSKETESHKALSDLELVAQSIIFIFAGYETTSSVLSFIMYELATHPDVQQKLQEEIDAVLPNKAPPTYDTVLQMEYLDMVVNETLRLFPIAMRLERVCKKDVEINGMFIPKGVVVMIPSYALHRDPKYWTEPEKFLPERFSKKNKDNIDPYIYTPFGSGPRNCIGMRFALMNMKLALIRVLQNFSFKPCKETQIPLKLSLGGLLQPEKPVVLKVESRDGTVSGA

Homo sapiens = species: Homo sapiens; assay: Ratio of IC50 for human CYP3A4 to IC50 for human 17,20-lyase

SMILES | IC50 (Cytochrome P450 3A4) | Ratio IC50 (Homo sapiens) | Activity (Cynomolgus monkey [1]) | Activity (Cynomolgus monkey [2]) | IC50 [3] | IC50 [4] | Activity (Cynomolgus monkey [5]) | Activity (Cynomolgus monkey [6])
CC(=O)Nc1cccc(-c2ccc([C@](O)(c3c[nH]cn3)C(C)C)cc2)c1 | – | – | 23% | 52% | 14 nM | 26 nM | 23% | 13%
CC(=O)Nc1cccc(-c2ccc([C@@](O)(c3c[nH]cn3)C(C)C)cc2)c1 | – | – | – | – | 770 nM | 340 nM | – | –
CC(=O)Nc1cccc(-c2ccc([C@](O)(c3cnc[nH]3)C(C)C)cc2)n1 | > 10000 nM | – | – | – | 33 nM | 26 nM | – | –
CC(=O)Nc1cccc(-c2ccc([C@@](O)(c3cnc[nH]3)C(C)C)cc2)n1 | > 10000 nM | – | – | – | > 1000 nM | 92 nM | – | –
CC(=O)Nc1cccc(-c2ccc([C@](O)(c3c[nH]cn3)C(C)C)cc2)n1 | – | > 300 | – | – | – | – | – | –
CC(C)C(O)(c1cccc(-c2ccc(F)cc2)c1)c1c[nH]cn1 (racemic) | 2100 nM | 111 | – | – | – | 19 nM | – | –
CC(C)C(O)(c1ccc(-c2ccccc2)cc1)c1c[nH]cn1 (racemic) | 3700 nM | 112 | – | – | 33 nM | 33 nM | – | –
COc1ccc(-c2ccc(C(O)(c3c[nH]cn3)C(C)C)cc2)cc1 (racemic) | 4900 nM | 91 | – | – | 120 nM | 54 nM | – | –
CC(C)C(O)(c1ccc(-c2ccc(F)cc2)cc1)c1c[nH]cn1 (racemic) | 5300 nM | 196 | – | – | – | 27 nM | – | –
CC(C)C(O)(c1ccc(-c2ccc(Cl)cc2)cc1)c1c[nH]cn1 (racemic) | 7600 nM | 271 | – | – | 29 nM | 28 nM | – | –
CC(=O)Nc1cccc(-c2ccc(C(O)(c3c[nH]cn3)C(C)C)cc2)c1 (racemic) | – | – | – | – | 17 nM | 24 nM | – | –
CC(=O)Nc1ccc(-c2ccc(C(O)(c3c[nH]cn3)C(C)C)cc2)cc1 (racemic) | 1000 nM | – | – | – | 24 nM | 120 nM | – | –
CNC(=O)c1cccc(-c2ccc(C(O)(c3c[nH]cn3)C(C)C)cc2)c1 (racemic) | 8100 nM | – | – | – | 49 nM | 44 nM | – | –
CNS(=O)(=O)c1cccc(-c2ccc(C(O)(c3cnc[nH]3)C(C)C)cc2)c1 (racemic) | 3300 nM | – | – | – | 71 nM | 160 nM | – | –
CNC(=O)Nc1cccc(-c2ccc(C(O)(c3c[nH]cn3)C(C)C)cc2)c1 (racemic) | 5500 nM | – | – | – | 24 nM | 21 nM | – | –
CC(=O)Nc1cccc(-c2ccc(C(O)(c3c[nH]cn3)C(C)C)cc2)n1 (racemic) | > 10000 nM | – | – | – | 53 nM | 36 nM | – | –
CC(=O)Nc1cccc(-c2ccc(C(O)c3cnc[nH]3)cc2)c1 (racemic) | > 10000 nM | – | – | – | 320 nM | 77 nM | – | –

Further lines, with some results ahead:

IC50 (Cytochrome P450 3A4) | Ratio IC50 (Homo sapiens) | SMILES | Activity (Cynomolgus monkey [1]) | Activity (Cynomolgus monkey [2]) | IC50 [3] | IC50 [4] | Activity (Cynomolgus monkey [5]) | Activity (Cynomolgus monkey [6])
> 10000 nM | > 300 | CC[C@](O)(c1ccc(-c2cccc(NC(C)=O)c2)cc1)c1c[nH]cn1 | – | – | 19 nM | 22 nM | – | –
> 10000 nM | – | CC[C@@](O)(c1ccc(-c2cccc(NC(C)=O)c2)cc1)c1c[nH]cn1 | – | – | 450 nM | 240 nM | – | –
2000 nM | 15 | COc1ccc(-c2cccc(C(O)(c3c[nH]cn3)C(C)C)c2)cc1 (racemic) | – | – | – | 130 nM | – | –
2400 nM | 49 | CC(C)C(O)(c1cccc(-c2ccc(Cl)cc2)c1)c1c[nH]cn1 (racemic) | – | – | 19 nM | 49 nM | – | –
5200 nM | – | CC(C)C(O)(c1ccc(-c2ccccn2)cc1)c1c[nH]cn1 (racemic) | – | – | 210 nM | 150 nM | – | –
> 10000 nM | – | CC(=O)Nc1cccc(-c2ccc(C(C)(O)c3c[nH]cn3)cc2)c1 (racemic) | – | – | 62 nM | 38 nM | – | –
> 10000 nM | – | CCC(O)(c1ccc(-c2cccc(NC(C)=O)c2)cc1)c1c[nH]cn1 (racemic) | – | – | 25 nM | 40 nM | – | –
5500 nM | – | CC(=O)Nc1cccc(-c2ccc(C(O)(c3c[nH]cn3)C3CC3)cc2)c1 (racemic) | – | – | 81 nM | 45 nM | – | –
< 1000 nM | – | COc1ccc2cc(C(O)(c3c[nH]cn3)C(C)C)ccc2c1 (racemic) | – | – | – | – | – | –
